Our source for the MIC and MHC values is ChEMBL document CHEMBL1135705, “Correlation of the antibacterial activities of cationic peptide antibiotics and cationic steroid antibiotics” (2002).

The term MIC denotes the smallest concentration in the dilution series that meets the test's criterion for growth inhibition.

Assay [1] relates to Salmonella typhimurium. The experiment in a line: Antibacterial activity against Gram-negative bacteria -Salmonella Typhimurium (ATCC 14028). The format is functional, Salmonella enterica subsp. enterica serovar Typhimurium. Conditions: Salmonella enterica.
Assay [2] has as its system Staphylococcus aureus. The experiment in a line: Antibacterial activity against Gram-positive bacteria -S. aureus (ATCC 25923). It is filed as functional.
Assay [3] concerns Escherichia coli. The experiment in a line: Antibacterial activity against Gram-negative bacteria- Escherichia coli (ATCC 25922). It is filed as functional.
Assay [4] concerns Streptococcus pyogenes. The experiment in a line: Antibacterial activity against Gram-positive bacteria-Streptococcus pyogenes (ATCC 19615). It is filed as functional.
Assay [5] in a line: Compound was evaluated for minimum hemolytic concentration. It is filed as functional. In a few lines: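 Hemolysis was tested up to 200 µg/mL. Higher concentrations could not be used because of limited solubility.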

Converted amounts (≈) assume the structure as drawn.

With `C[C@H](CCCN(CCCN)CCCN)[C@H]1CC[C@H]2[C@@H]3[C@H](OCCCN)CC4C[C@H](OCCCN)CC[C@]4(C)[C@H]3C[C@H](OCCCN)[C@]12C` (stereo not given in full), the MIC came out at 25 µg/mL (≈ 36.8 µM) in assay [1], 4.6 µg/mL (≈ 6.77 µM) in assay [2], 6.6 µg/mL (≈ 9.72 µM) in assay [3] and 3 µg/mL (≈ 4.42 µM) in assay [4]. Moreover, the MHC in assay [5] was over 200 µg/mL.

Turning to `C[C@H](CCCNCCCNCCCN)[C@H]1CC[C@H]2[C@@H]3[C@H](OCCCN)CC4C[C@H](OCCCN)CC[C@]4(C)[C@H]3C[C@H](OCCCN)[C@]12C` (stereo not given in full), the MIC in assay [1] is 12 µg/mL (≈ 17.7 µM); in assay [2] it was 2 µg/mL (≈ 2.95 µM); in assay [3], 7.3 µg/mL (≈ 10.7 µM); in assay [4], 1.6 µg/mL (≈ 2.36 µM). In addition, the MHC in assay [5] is over 200 µg/mL.

`C[C@H](CCCO)[C@H]1CC[C@H]2[C@@H]3[C@H](OCCCN)CC4C[C@H](OCCCN)CC[C@]4(C)[C@H]3C[C@H](OCCCN)[C@]12C` (stereo not given in full): the MIC stood at 43 µg/mL (≈ 76 µM) in assay [1], 2 µg/mL (≈ 3.53 µM) in assay [2], 36 µg/mL (≈ 63.6 µM) in assay [3] and 4.2 µg/mL (≈ 7.42 µM) in assay [4]. In assay [5], this compound gave an MHC of 100 µg/mL.
